This is an account of results in ChEMBL document CHEMBL1255451, “Genetic basis of multidrug resistance in Acinetobacter clinical isolates in Taiwan” (2010).

≈ marks a conversion by molar mass, not a printed value. Calls of active or inactive are those of the source.

Holding throughout (format): functional
The test system of assay [1] is Acinetobacter baumannii. In words: Antimicrobial activity against Acinetobacter baumannii ATCC 15151 harboring ISAba1-blaOXA-66 gene by Etest.
Assay [2] concerns Acinetobacter baumannii. In words: Antimicrobial activity against Acinetobacter baumannii ATCC 15151 harboring ISAba1-blaOXA-23 gene by Etest.
In assay [3] the test system is Acinetobacter baumannii. Briefly: Antimicrobial activity against Acinetobacter baumannii 6AB11 harboring ISAba1-blaOXA-66 gene by Etest.
Assay [4] relates to Acinetobacter baumannii. In words: Antimicrobial activity against Acinetobacter baumannii ATCC 15151 harboring plasmid AT801 by Etest.
The subject of assay [5] is Acinetobacter baumannii. Briefly: Antimicrobial activity against Acinetobacter baumannii ATCC 15151 by Etest.
Assay [6] relates to Acinetobacter baumannii. Briefly: Antimicrobial activity against Acinetobacter baumannii 6AB15 harboring ISAba1-blaOXA-23 and blaOXA-66 gene by Etest.
In assay [7] the test system is Acinetobacter sp. In words: Antimicrobial activity against Acinetobacter sp. harboring aacA4 gene assessed as percent resistant isolates. An outline of the steps:
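Isolates: 75 nonduplicated Acinetobacter clinical isolates collected at one Taipei hospital in 2006 and identified with API 20NE. Susceptibility was tested on the Vitek 2 automated system using the AST-GN09 Gram-negative card.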

Regarding `C[C@H]1COc2c(N3CCN(C)CC3)c(F)cc3c(=O)c(C(=O)O)cn1c23`, the outcome in assay [1] and in assay [2] was Active.
Take `NCC[C@H](O)C(=O)N[C@@H]1C[C@H](N)[C@@H](O[C@H]2O[C@H](CN)[C@@H](O)[C@H](O)[C@H]2O)[C@H](O)[C@H]1O[C@H]1O[C@H](CO)[C@@H](O)[C@H](N)[C@H]1O`: the outcome in assay [1] and in assay [2] was Active.
For the compound `O=C(O)c1cn(C2CC2)c2cc(N3CCNCC3)c(F)cc2c1=O`, the outcome in assay [1] and in assay [2] was Active.
The term MIC denotes the smallest concentration in the dilution series that meets the test's criterion for growth inhibition. The low end stands for inhibition by little substance, the high end for a need for much substance. Take `CC1(C)S[C@@H]2[C@H](NC(=O)[C@H](N)c3ccccc3)C(=O)N2[C@H]1C(=O)O` [AMPICILLIN]: the MIC in assay [1] is no less than 32 µg/mL; in assay [3], no less than 32 µg/mL; in assay [4] it was 32 µg/mL (≈ 91.6 µM); in assay [5] it was 16 µg/mL (≈ 45.8 µM); in assay [2], no less than 32 µg/mL; in assay [6], no less than 32 µg/mL.
With `CO/N=C(\C(=O)N[C@@H]1C(=O)N2C(C(=O)[O-])=C(C[N+]3(C)CCCC3)CS[C@H]12)c1csc(N)n1` [CEFEPIME], the MIC is 4 µg/mL (≈ 8.32 µM) in assay [1]; no less than 64 µg/mL in assay [3]; 4 µg/mL (≈ 8.32 µM) in assay [4]; 4 µg/mL (≈ 8.32 µM) in assay [5]; no less than 64 µg/mL in assay [2]; no less than 64 µg/mL in assay [6].
Regarding `CC(C)(O/N=C(\C(=O)N[C@@H]1C(=O)N2C(C(=O)[O-])=C(C[n+]3ccccc3)CS[C@H]12)c1csc(N)n1)C(=O)O` [CEFTAZIDIME], the MIC was 4 µg/mL (≈ 7.32 µM) in assay [1]; no less than 64 µg/mL in assay [3]; 4 µg/mL (≈ 7.32 µM) in assay [4]; 4 µg/mL (≈ 7.32 µM) in assay [5]; 8 µg/mL (≈ 14.6 µM) in assay [2]; no less than 64 µg/mL in assay [6].
Consider `C[C@@H](O)[C@H]1C(=O)N2C(C(=O)O)=C(SCCNC=N)C[C@H]12` [IMIPENEM ANHYDROUS], for which the MIC in assay [1] was no less than 32 µg/mL; in assay [3], no less than 32 µg/mL; in assay [4] it was 0.25 µg/mL (≈ 0.835 µM); in assay [5] it was 0.25 µg/mL (≈ 0.835 µM); in assay [2] it was no less than 16 µg/mL; in assay [6], no less than 32 µg/mL.
Consider `C[C@@H](O)[C@H]1C(=O)N2C(C(=O)O)=C(S[C@@H]3CN[C@H](C(=O)N(C)C)C3)[C@H](C)[C@H]12` [MEROPENEM], for which the MIC is no less than 16 µg/mL in assay [1]; 16 µg/mL (≈ 41.7 µM) in assay [3]; 0.25 µg/mL (≈ 0.652 µM) in assay [4]; 0.25 µg/mL (≈ 0.652 µM) in assay [5]; no less than 16 µg/mL in assay [2]; no less than 16 µg/mL in assay [6].
Regarding `CCN1CCN(C(=O)N[C@@H](C(=O)N[C@@H]2C(=O)N3[C@@H]2SC(C)(C)[C@@H]3C(=O)O)c2ccccc2)C(=O)C1=O` [PIPERACILLIN], the MIC in assay [1] is no less than 128 µg/mL; in assay [3] it was no less than 128 µg/mL; in assay [4] it was no less than 128 µg/mL; in assay [5], 16 µg/mL (≈ 30.9 µM); in assay [2], no less than 128 µg/mL; in assay [6], no less than 128 µg/mL.
In the case of `NC[C@H]1O[C@H](O[C@H]2[C@H](O)[C@@H](O[C@H]3O[C@H](CO)[C@@H](O)[C@H](N)[C@H]3O)[C@H](N)C[C@@H]2N)[C@H](N)C[C@@H]1O` [TOBRAMYCIN], the result in assay [1] and in assay [2] was Active. For the same compound, in assay [7], the Activity turned out to be 66%.
Consider GENTAMICIN, for which the outcome in assay [1] and in assay [2] was Active. Further, in assay [7], the Activity amounted to 66%.
